ChEMBL document CHEMBL2034894, “The structures of three metabolites of the algal hepatotoxin okadaic acid produced by oxidation with human cytochrome P450” (Bioorg Med Chem, 2012)
Active and inactive are the calls of the source. No cut-off for these calls is given here. Numbered stars: 1 amine (or outer) side, 2 acyl side, 3 side chain; on linkers, the order of the positions; unused ones are H or OH. Bridge positions count the residues as written; N and C are the ends. Square brackets hold non-standard residues; d marks the D form. Peptide text beside a SMILES is read from it. Adda = CO[C@@H](Cc1ccccc1)[C@@H](C)/C=C(C)/C=C/[C@H](N[*:1])[C@H](C)C(=O)[*:2]; dAsp(3S-Me) = C[C@H](C(=O)[*:3])[C@@H](N[*:1])C(=O)[*:2]; d(γGlu) = O=C(O)[C@@H](CCC(=O)[*:2])N[*:1]; NMeDha = C=C(NC)C(=O)O

Tests used:
[1] = Reversible inhibition of PP2A using p-NPP as substrate assessed as recovery of enzyme activity at 100 uM pretreated for […] followed by 4 hrs dialysis by spectrophotometry relative to control; design: scale not given: the % may be the effect or the level left
Procedure, shortened: (§1)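 PP2A (0.07 U) was mixed 1:1 by volume with inhibitor solutions in 5% MeOH/H2O (20–100 µM before mixing) at 37 °C; controls got 5% MeOH/H2O alone. Buffer: 50 mM Tris, 2 mM MnCl2, 1.1 mM EDTA, 1.3 mM DTT, 0.125 mg/mL BSA. Samples were dialysed against buffer for 4 h at 5–7 °C, then given p-NPP (7.8 mM final) for 2 h at 37 °C; A405 read against control.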

[2] = Inhibition of protein phosphatase 1
[3] = Inhibition of PP2A using p-NPP as substrate pretreated for 1 hr by spectrophotometry
[4] = Reversible inhibition of PP2A using p-NPP as substrate assessed as recovery of enzyme activity at 80 uM […] followed by 4 hrs dialysis by spectrophotometry relative to control; design: scale not given: the % may be the effect or the level left
[5] = Irreversible inhibition of PP2A using p-NPP as substrate assessed as recovery of enzyme activity pretreated for 1 hr followed by 4 hrs dialysis by spectrophotometry; procedure, shortened: as §1

Row | SMILES | Activity [1] [%] | inhibition [2] | IC50 [3] [nM] | Activity [4] [%] | inhibition [5] | inhibition [3]
1 | C=C1[C@@H](O)[C@@H]2O[C@]3(CC[C@H](/C=C/[C@@H](C)[C@@H]4CC(CO)=C[C@@]5(O[C@H](C[C@@](C)(O)C(=O)O)CC[C@H]5O)O4)O3)CC[C@H]2O[C@@H]1[C@@H](O)C[C@H](C)[C@H]1O[C@@]2(CCCCO2)CC[C@H]1C | 113 | Active | 1.34 |  |  | 
2 | C=C1[C@@H](O)[C@@H]2O[C@]3(CC[C@H](/C=C/[C@@H](C)[C@@H]4CC(C=O)=C[C@@]5(O[C@H](C[C@@](C)(O)C(=O)O)CC[C@H]5O)O4)O3)CC[C@H]2O[C@@H]1[C@@H](O)C[C@H](C)[C@H]1O[C@@]2(CCCCO2)CC[C@H]1C |  | Active | 3.98 | 117 |  | 
3 | C=C1[C@@H](O)[C@@H]2O[C@]3(CC[C@H](/C=C/[C@@H](C)[C@@H]4CC(C)=C[C@@]5(O[C@H](C[C@@](C)(O)C(=O)O)CC[C@H]5O)O4)O3)CC[C@H]2O[C@@H]1[C@@H](O)C[C@H](C)[C@H]1O[C@]2(CC[C@H]1C)CC(O)CCO2 (stereo partly specified) |  | Active | 0.94 |  |  | 
4 | C=C1C(=O)N[C@H](C)C(=O)N[C@@H](CC(C)C)C(=O)N[C@@H](C(=O)O)[C@H](C)C(=O)N[C@@H](CCCNC(=N)N)C(=O)N[C@@H](/C=C/C(C)=C/[C@H](C)[C@H](Cc2ccccc2)OC)[C@H](C)C(=O)N[C@@H](C(=O)O)CCC(=O)N1C (R[Adda][d(γGlu)][NMeDha][dA]L[dAsp(3S-Me)]-OH; lactam N-7) |  |  |  |  | Active | 
5 | C=C1[C@@H](O)[C@@H]2O[C@]3(CC[C@H](/C=C/[C@@H](C)[C@@H]4CC(C)=C[C@@]5(O[C@H](C[C@@](C)(O)C(=O)O)CC[C@H]5O)O4)O3)CC[C@H]2O[C@@H]1[C@@H](O)C[C@H](C)[C@H]1O[C@@]2(CCCCO2)CC[C@H]1C |  | Active |  |  |  | Active
